Holding throughout (type): functional
The subject of test [1] is Escherichia coli. In words: Antibacterial activity against Escherichia coli. Summed up: (§1)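 Broth microdilution MIC run in duplicate. Overnight culture grown in appropriate medium was added to compound in 0.5% DMSO in water, giving about 10²–10³ CFU/well. Growth relative to a compound-free well was read as A595 after 20–24 h at 37 °C. MIC was reported as a range: complete inhibition at the upper concentration, viable cells at the lower. Strains: E. faecalis ATCC 29212, E. coli ATCC 25922, S. aureus ATCC 13709.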

For test [2], the system named is Staphylococcus aureus. The experiment in a line: Antibacterial activity against Staphylococcus aureus. Summed up:
as §1

Test [3] deals with Enterococcus faecalis. The experiment in a line: Antibacterial activity against Enterococcus faecalis. The essentials: as §1
Test [4] relates to Streptococcus pyogenes. In words: Antibacterial activity against Streptococcus pyogenes.

Among the data in ChEMBL document CHEMBL1136376, “Identification of 2-aminobenzimidazole dimers as antibacterial agents” (2003) are MIC values, retold here.

In brackets after ≈: the same amount, converted by molar mass.

For `CN(CCn1c(N)nc2cc(Cl)c(Cl)cc21)CCn1c(N)nc2cc(Cl)c(Cl)cc21`, the MIC is 6 µM (≈ 2.92 µg/mL) in test [1] and 12 µM (≈ 5.85 µg/mL) in test [2].
For `CN(CCCn1c(N)nc2cc(Br)ccc21)CCCn1c(N)nc2cc(Br)ccc21`, the minimal inhibitory concentration (MIC) in test [1] and in test [2] was more than 100 µM in each case.
For the compound `CN(CCCn1c(N)nc2cc(Cl)c(Cl)cc21)CCCn1c(N)nc2cc(Cl)c(Cl)cc21`, the MIC in test [1] was 6 µM (≈ 3.09 µg/mL); in test [3], 6 µM (≈ 3.09 µg/mL); in test [4] it was 6 µM (≈ 3.09 µg/mL); in test [2] it was 12 µM (≈ 6.18 µg/mL).
Regarding `CN(CCCn1c(N)nc2cc(C#N)ccc21)CCCn1c(N)nc2cc(C#N)ccc21`, the MIC in test [1] and in test [2] was more than 100 µM in each case.
With `COc1ccc2nc(N)n(CCCN(C)CCCn3c(N)nc4ccc(OC)cc43)c2c1`, the minimal inhibitory concentration (MIC) in test [1] and in test [2] was more than 100 µM throughout.
As for `CN(CCCn1c(N)nc2cc(Cl)ccc21)CCCn1c(N)nc2cc(Cl)ccc21`, the minimal inhibitory concentration (MIC) in test [1], in test [3], in test [4] and in test [2] was 50 µM (≈ 22.3 µg/mL) throughout.
On to `CN(CCCNc1nc2cc(Cl)c(Cl)cc2[nH]1)CCCNc1nc2cc(Cl)c(Cl)cc2[nH]1`, for which the minimal inhibitory concentration (MIC) amounted to 12 µM (≈ 6.18 µg/mL) in test [1], 6 µM (≈ 3.09 µg/mL) in test [3], 6 µM (≈ 3.09 µg/mL) in test [4] and 6 µM (≈ 3.09 µg/mL) in test [2].
For the compound `CN(CCNc1nc2cc(Cl)c(Cl)cc2[nH]1)CCNc1nc2cc(Cl)c(Cl)cc2[nH]1`, the minimal inhibitory concentration (MIC) in test [1] was determined as 25 µM (≈ 12.2 µg/mL); in test [3], 1.5 µM (≈ 0.731 µg/mL); in test [4], 6 µM (≈ 2.92 µg/mL); in test [2], 12 µM (≈ 5.85 µg/mL).
Consider `Cc1ccc2nc(N)n(CCCN(C)CCCn3c(N)nc4ccc(C)cc43)c2c1`, for which the minimal inhibitory concentration (MIC) in test [1] and in test [2] was more than 100 µM in each case.
For the compound `CN(CCCn1cnc2cc(Cl)c(Cl)cc21)CCCn1cnc2cc(Cl)c(Cl)cc21`, the minimum inhibitory concentration (MIC) in test [1] is 100 µM (≈ 48.5 µg/mL); in test [2] it was 50 µM (≈ 24.3 µg/mL).
For the compound `COC(=O)c1ccc2c(c1)nc(N)n2CCCN(C)CCCn1c(N)nc2cc(C(=O)OC)ccc21`, the minimal inhibitory concentration (MIC) in test [1] and in test [2] was more than 100 µM in each case.
In the case of `Nc1nc2cc(Cl)c(Cl)cc2n1CCCOCCCn1c(N)nc2cc(Cl)c(Cl)cc21`, the MIC in test [1] and in test [2] was more than 100 µM in each case.
For the compound `Nc1nc2cc(Cl)c(Cl)cc2n1CCCCCCCn1c(N)nc2cc(Cl)c(Cl)cc21`, the MIC in test [1] and in test [2] was more than 100 µM each time.
As to `CN(CCCn1c(N)nc2ccccc21)CCCn1c(N)nc2ccccc21`, the MIC in test [1] and in test [2] was 100 µM (≈ 37.7 µg/mL) throughout.
In the case of `CN(CCCn1c(N)nc2cc(C(F)(F)F)ccc21)CCCn1c(N)nc2cc(C(F)(F)F)ccc21`, the MIC came to 25 µM (≈ 12.8 µg/mL) in test [1], 25 µM (≈ 12.8 µg/mL) in test [3], 25 µM (≈ 12.8 µg/mL) in test [4] and 50 µM (≈ 25.7 µg/mL) in test [2].

For orientation: MIC means the lowest concentration that inhibits growth of the organism. A low value points to a more susceptible organism.
